This note sets out measurements from ChEMBL document CHEMBL1156334, “New Angiopep-modified doxorubicin (ANG1007) and etoposide (ANG1009) chemotherapeutics with increased brain penetration” (J Med Chem, 2010).

Series [1] can be described thus: Cytotoxicity against human U87MG cells after 48 hrs by [3H]thymidine incorporation assay. It counts as functional, cell-based, U-87MG ATCC. The settings on record: U-87 MG. The gist of the method: (§1)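 Tumor cells were seeded at 5000 per well and exposed to increasing drug concentrations for 48 h. The medium was then aspirated and cells pulse-labeled for 2 h at 37 °C in fresh medium with 2 μCi/mL [methyl-3H]thymidine. Cells were harvested and tritium was counted by scintillation. Incorporation was plotted against concentration to estimate IC50.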
(In general: Uptake of a labelled nucleoside into DNA is a usual measure of proliferation.)

The next series concerns SK-HEP1. Nature of the series: Cytotoxicity against human SKHEP1 cells after 48 hrs by [3H]thymidine incorporation assay. It counts as functional, cell-based. The method in brief:
as §1

Series [2] can be described thus: Cell cycle arrest in human U87MG cells assessed as accumulation at S phase at 33 nM after 24 hrs by flow cytometry. It counts as functional, cell-based. The settings on record: U-87MG ATCC. The gist of the method: (§2)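 Exponentially growing U87 MG cells in flasks were treated with drug or left untreated as controls. Cells were trypsinized, washed twice in PBS, fixed in 70% ice-cold ethanol, and stained with 50 μg/mL propidium iodide plus 0.5 mg/mL RNase in 10 mM Tris, 5 mM MgCl2. DNA content was measured by flow cytometry and given as % of cells per phase, from one representative of three experiments.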

A further series has as its system NCI-H460. Nature of the series: Cytotoxicity against human NCI-H460 cells after 48 hrs by [3H]thymidine incorporation assay. It counts as functional, cell-based. The method in brief: as §1
A short description of series [3]: Cell cycle arrest in human U87MG cells assessed as accumulation at G2/M phase at 33 nM after 24 hrs by flow cytometry. The format is functional, cell-based. The settings on record: U-87MG ATCC. The gist of the method:
as §2
For orientation: A flow cytometer gives signals particle by particle.

The subject of the next series is Brain. Nature of the series: Drug uptake in perfused mouse brain assessed as blood-brain transfer coefficient. It counts as ADME, tissue-based. The settings on record: in vivo. The method in brief: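 In situ brain perfusion was done in adult male CD-1 mice. Radiolabeled drug in Krebs/bicarbonate buffer (gassed 95% O2/5% CO2, pH 7.4, 37 °C) was infused into the carotid artery for 0.5, 1, 2 or 4 min, then washed out tracer-free for 60 s. Brain homogenate radioactivity was counted (γ or liquid scintillation) and expressed as apparent Vd. Vd versus time was fitted by least-squares regression.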

Series [4] is described as follows: Cell cycle arrest in human U87MG cells assessed as accumulation at G0/G1 phase at 33 nM after 24 hrs by flow cytometry. The format is functional, cell-based. Particulars: U-87MG ATCC. The gist of the method:
as §2

A short description of series [5]: Cell cycle arrest in human U87MG cells assessed as accumulation at G2/M phase at 1 uM after 24 hrs by flow cytometry. It counts as functional, cell-based. The settings on record: U-87MG ATCC. The method in brief: as §2
Series [6] can be described thus: Cell cycle arrest in human U87MG cells assessed as accumulation at G0/G1 phase at 1 uM after 24 hrs by flow cytometry. Particulars: U-87MG ATCC. It counts as functional, cell-based. The gist of the method:
as §2

The nature of series [7]: Cell cycle arrest in human U87MG cells assessed as accumulation at S phase at 1 uM after 24 hrs by flow cytometry. The settings on record: U-87MG ATCC. The format is functional, cell-based. The gist of the method:
as §2

The nature of series [8]: Cell cycle arrest in human U87MG cells assessed as accumulation at G2/M phase at 100 nM after 24 hrs by flow cytometry. It counts as functional, cell-based. Particulars: U-87MG ATCC. The method in brief: as §2
A short description of series [9]: Cell cycle arrest in human U87MG cells assessed as accumulation at G0/G1 phase at 100 nM after 24 hrs by flow cytometry. The format is functional, cell-based. The settings on record: U-87MG ATCC. The gist of the method: as §2
Series [10] can be described thus: Cell cycle arrest in human U87MG cells assessed as accumulation at S phase at 100 nM after 24 hrs by flow cytometry. It counts as functional, cell-based. Particulars: U-87MG ATCC. The gist of the method: as §2
Series [11] can be described thus: Cell cycle arrest in human U87MG cells assessed as accumulation at G2/M phase at 3 uM after 24 hrs by flow cytometry. The format is functional, cell-based. Particulars: U-87MG ATCC. The method in brief:
as §2

A short description of series [12]: Cell cycle arrest in human U87MG cells assessed as accumulation at G0/G1 phase at 3 uM after 24 hrs by flow cytometry. The format is functional, cell-based. Particulars: U-87MG ATCC. The gist of the method:
as §2

A short description of series [13]: Cell cycle arrest in human U87MG cells assessed as accumulation at S phase at 3 uM after 24 hrs by flow cytometry. It counts as functional, cell-based. The settings on record: U-87MG ATCC. The method in brief: as §2

Turning to `COc1cccc2c1C(=O)c1c(O)c3c(c(O)c1C2=O)C[C@@](O)(C(=O)COC(=O)CCC(=O)NCCCC[C@H](NC(=O)CNC(=O)[C@H](CCCNC(=N)N)NC(=O)[C@H](CO)NC(=O)CNC(=O)CNC(=O)[C@H](Cc1ccc(O)cc1)NC(=O)[C@H](Cc1ccccc1)NC(=O)[C@H](Cc1ccccc1)NC(=O)[C@@H](NC(=O)CCC(=O)OCC(=O)[C@]1(O)Cc2c(O)c4c(c(O)c2[C@@H](O[C@H]2C[C@H](N)[C@H](O)[C@H](C)O2)C1)C(=O)c1c(OC)cccc1C4=O)C(C)O)C(=O)N[C@@H](CCCNC(=N)N)C(=O)N[C@@H](CC(N)=O)C(=O)N[C@@H](CC(N)=O)C(=O)N[C@@H](Cc1ccccc1)C(=O)N[C@@H](CCCCNC(=O)CCC(=O)OCC(=O)[C@]1(O)Cc2c(O)c4c(c(O)c2[C@@H](O[C@H]2C[C@H](N)[C@H](O)[C@H](C)O2)C1)C(=O)c1c(OC)cccc1C4=O)C(=O)N[C@H](C(=O)N[C@@H](CCC(=O)O)C(=O)N[C@@H](CCC(=O)O)C(=O)N[C@@H](Cc1ccc(O)cc1)C(=O)O)[C@@H](C)O)C[C@@H]3O[C@H]1C[C@H](N)[C@H](O)[C@H](C)O1` (some centres undefined), the half-inhibitory concentration (IC50) in series [1] turned out to be 6 nM; with SK-HEP1, 4.6 nM; in the series on NCI-H460, 7.3 nM. Moreover, the figures for the Activity in series [2], in series [3] and in series [4] were 10.1%, 57.3% and 32.3%, respectively. Besides, the Kin in the series with Brain is 31 10^-4ml/g/s.
Turning to `COc1cc([C@@H]2c3cc4c(cc3[C@@H](O[C@@H]3O[C@@H]5CO[C@@H](C)O[C@H]5[C@H](O)[C@H]3OC(=O)CCCC(=O)NCCCC[C@H](NC(=O)CNC(=O)[C@H](CCCNC(=N)N)NC(=O)[C@H](CO)NC(=O)CNC(=O)CNC(=O)[C@H](Cc3ccc(O)cc3)NC(=O)[C@H](Cc3ccccc3)NC(=O)[C@H](Cc3ccccc3)NC(=O)[C@@H](NC(=O)CCCC(=O)O[C@H]3[C@H](O[C@@H]5c6cc7c(cc6[C@@H](c6cc(OC)c(OC(=O)CN(C)C)c(OC)c6)[C@H]6C(=O)OC[C@@H]65)OCO7)O[C@@H]5CO[C@@H](C)O[C@H]5[C@@H]3O)C(C)O)C(=O)N[C@@H](CCCNC(=N)N)C(=O)N[C@@H](CC(N)=O)C(=O)N[C@@H](CC(N)=O)C(=O)N[C@@H](Cc3ccccc3)C(=O)N[C@@H](CCCCNC(=O)CCCC(=O)O[C@H]3[C@H](O[C@@H]5c6cc7c(cc6[C@@H](c6cc(OC)c(OC(=O)CN(C)C)c(OC)c6)[C@H]6C(=O)OC[C@@H]65)OCO7)O[C@@H]5CO[C@@H](C)O[C@H]5[C@@H]3O)C(=O)N[C@H](C(=O)N[C@@H](CCC(=O)O)C(=O)N[C@@H](CCC(=O)O)C(=O)N[C@@H](Cc3ccc(O)cc3)C(=O)O)[C@@H](C)O)[C@H]3COC(=O)[C@H]23)OCO4)cc(OC)c1OC(=O)CN(C)C` (some centres undefined), the half-maximal inhibitory concentration (IC50) amounted to 330 nM in series [1], 48 nM in the series with SK-HEP1 and 148 nM in the series on NCI-H460. The values for the Activity in [5], in series [6] and in series [7] were 70.8%, 25.7% and 3.3%, respectively. Besides, the Kin in the series with Brain was 22 10^-4ml/g/s.
As for `CC(=O)O[C@H]1C(=O)[C@@]2(C)[C@H]([C@H](OC(=O)c3ccccc3)[C@]3(O)C[C@H](OC(=O)[C@H](O)[C@@H](NC(=O)c4ccccc4)c4ccccc4)C(C)=C1C3(C)C)[C@]1(OC(C)=O)CO[C@@H]1C[C@@H]2O` [PACLITAXEL], the Kin with Brain is 6.9 10^-4ml/g/s.
Take `COc1cccc2c1C(=O)c1c(O)c3c(c(O)c1C2=O)C[C@@](O)(C(=O)CO)C[C@@H]3O[C@H]1C[C@H](N)[C@H](O)[C@H](C)O1` [DOXORUBICIN]: the Activity in [8] was 59.9%; in [9], 30.8%; in series [10], 8.9%. The concentration for half-maximal inhibition (IC50) stood at 18 nM in series [1], 10 nM in the series on SK-HEP1 and 11 nM in the series with NCI-H460. In addition, the Kin in the series with Brain is reported as 2.5 10^-4ml/g/s.
As for `COc1cc([C@@H]2c3cc4c(cc3[C@@H](O[C@@H]3O[C@@H]5CO[C@@H](C)O[C@H]5[C@H](O)[C@H]3O)[C@H]3COC(=O)[C@H]23)OCO4)cc(OC)c1O` [ETOPOSIDE], the half-maximal inhibitory concentration (IC50) in series [1] stood at 145 nM; in the series on SK-HEP1, 62 nM; in the series with NCI-H460, 90 nM. The results for the Activity in series [11], in series [12] and in [13] were 87%, 8.9% and 4.2%, respectively. In addition, the Kin in the series with Brain is 0.9 10^-4ml/g/s.

As a reminder, the IC50 is the concentration needed to halve the response being measured.
